≈ marks a conversion by molar mass, not a printed value.
Columns and labels:
[1] = Kinetic solubility of the compound in pH 7.4 PBS by nephelometric method; format: physicochemical; conditions: read-out: Kinetic_solubility
[2] = Half life in mouse liver microsomes at 0.1 uM in presence of NADPH by LC-MS/MS analysis; format: ADME, Microsome; conditions: for half-life at 0.1 µM: liver microsomes
Summary of the method: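 Mouse liver microsomes at 0.33 mg/mL protein with 5 mM MgCl2, 0.1 μM compound, 1 mM NADPH, 0.1 M Tris/HCl pH 7.4, final DMSO 0.01%. Pre-warmed 10 min at 37 °C, started with NADPH. Sampled at 0, 7, 17, 30 and 60 min, quenched with methanol, analysed by LC-MS/MS in duplicate. T1/2 = -0.693/k from first-order consumption.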

[3] = Tmax in Sprague-Dawley rat at 10 mg/kg, iv by LC-MS/MS analysis; format: ADME, organism-based; conditions: in vivo
Summary of the method: (§1)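 SD rats dosed in 5% DMSO + 5% Tween-80 in 90% saline, IV 10 mg/kg, PO 20 mg/kg or IP 20 mg/kg; blood collected and centrifuged to plasma, which was deproteinized with methanol containing internal standard, diluted and re-centrifuged; concentrations by LC/MS/MS.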

[4] = Cmax in Sprague-Dawley rat at 10 mg/kg, iv by LC-MS/MS analysis; format: ADME, organism-based; design: dose 10 mg/kg, route intravenous; conditions: in vivo
Summary of the method: (§2)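 SD rats dosed IV 10 mg/kg, PO 20 mg/kg or IP 20 mg/kg in 5% DMSO + 5% Tween-80 in 90% saline. Blood collected after dosing and spun to plasma. Plasma deproteinized with methanol containing internal standard, centrifuged, diluted with methanol and spun again. Compound in supernatant quantified by LC/MS/MS.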

[5] = AUC (0 to t) in Sprague-Dawley rat at 10 mg/kg, iv by LC-MS/MS analysis; format: ADME, organism-based; conditions: in vivo; summary of the method: as §2
[6] = AUC (0 to infinity) in Sprague-Dawley rat at 10 mg/kg, iv by LC-MS/MS analysis; format: ADME, organism-based; design: dose 10 mg/kg, time infinity, route intravenous; conditions: in vivo; summary of the method: as §2
[7] = MRT in Sprague-Dawley rat at 10 mg/kg, iv by LC-MS/MS analysis; format: ADME, organism-based; conditions: in vivo; summary of the method: as §1
[8] = Half life in Sprague-Dawley rat at 10 mg/kg, iv by LC-MS/MS analysis; format: ADME, organism-based; conditions: in vivo; summary of the method: as §2
[9] = Clearance in Sprague-Dawley rat at 10 mg/kg, iv by LC-MS/MS analysis; format: ADME, organism-based; conditions: in vivo; summary of the method: as §2
[10] = Tmax in Sprague-Dawley rat at 20 mg/kg, po by LC-MS/MS analysis; format: ADME, organism-based; conditions: in vivo; summary of the method: as §1
[11] = Cmax in Sprague-Dawley rat at 20 mg/kg, po by LC-MS/MS analysis; format: ADME, organism-based; design: dose 20 mg/kg, route oral; conditions: in vivo; summary of the method: as §2
[12] = AUC (0 to t) in Sprague-Dawley rat at 20 mg/kg, po by LC-MS/MS analysis; format: ADME, organism-based; conditions: in vivo; summary of the method: as §2
[13] = AUC (0 to infinity) in Sprague-Dawley rat at 20 mg/kg, po by LC-MS/MS analysis; format: ADME, organism-based; design: dose 20 mg/kg, route oral, time infinity; conditions: in vivo; summary of the method: as §2
[14] = MRT in Sprague-Dawley rat at 20 mg/kg, po by LC-MS/MS analysis; format: ADME, organism-based; conditions: in vivo; summary of the method: as §1
[15] = Half life in Sprague-Dawley rat at 20 mg/kg, po by LC-MS/MS analysis; format: ADME, organism-based; conditions: in vivo; summary of the method: as §2
[16] = Oral bioavailability in Sprague-Dawley rat at 20 mg/kg by LC-MS/MS analysis; format: ADME, organism-based; conditions: in vivo; summary of the method: as §1
[17] = Stability in rat blood at 5 uM measured after 5 hrs by LC-MS/MS analysis; format: ADME, tissue-based
Summary of the method: (§3)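 Compound at 5 μM in fresh rat blood at 37 °C; samples at 0, 0.5, 1.0, 2.0 and 5.0 h, stopped by methanol protein precipitation; percentage of residual parent measured by LC-MS/MS.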

[18] = Stability in rat blood assessed as parent compound remaining at 5 uM measured after 5 hrs by LC-MS/MS analysis; format: ADME, tissue-based; conditions: read-out: Stability; summary of the method: as §3
[19] = Volume of distribution at steady state in Sprague-Dawley rat at 10 mg/kg, iv by LC-MS/MS analysis; format: ADME, organism-based; conditions: in vivo; summary of the method: as §1
[20] = Tmax in Sprague-Dawley rat at 20 mg/kg, ip by LC-MS/MS analysis; format: ADME, organism-based; conditions: in vivo; summary of the method: as §1
[21] = Cmax in Sprague-Dawley rat at 20 mg/kg, ip by LC-MS/MS analysis; format: ADME, organism-based; design: dose 20 mg/kg, route intraperitoneal; conditions: in vivo; summary of the method: as §2
[22] = AUC (0 to t) in Sprague-Dawley rat at 20 mg/kg, ip by LC-MS/MS analysis; format: ADME, organism-based; conditions: in vivo; summary of the method: as §2
[23] = AUC (0 to infinity) in Sprague-Dawley rat at 20 mg/kg, ip by LC-MS/MS analysis; format: ADME, organism-based; design: dose 20 mg/kg, time infinity, route intraperitoneal; conditions: in vivo; summary of the method: as §2
[24] = MRT in Sprague-Dawley rat at 20 mg/kg, ip by LC-MS/MS analysis; format: ADME, organism-based; conditions: in vivo; summary of the method: as §1
[25] = Half life in Sprague-Dawley rat at 20 mg/kg, ip by LC-MS/MS analysis; format: ADME, organism-based; conditions: in vivo; summary of the method: as §2
[26] = Drug metabolism in mouse liver microsomes at 3 uM measured after 180 mins by UPLC-UV/Q-TOF MS analysis; format: ADME, Microsome; conditions: 3 h
[27] = Drug metabolism in human liver microsomes assessed as oxidation at 3 uM measured after 180 mins by UPLC-UV/Q-TOF MS analysis; format: ADME, Microsome; conditions: 3 h
[28] = Drug metabolism in monkey liver microsomes assessed as oxidation at 3 uM measured after 180 mins by UPLC-UV/Q-TOF MS analysis; format: ADME, Macaca mulatta, Microsome; conditions: rhesus monkey, 3 h
[29] = Drug metabolism in dog liver microsomes assessed as oxidation at 3 uM measured after 180 mins by UPLC-UV/Q-TOF MS analysis; format: ADME, Canis lupus familiaris, Microsome; conditions: 3 h
[30] = Drug metabolism in rat liver microsomes assessed as oxidation at 3 uM measured after 180 mins by UPLC-UV/Q-TOF MS analysis; format: ADME, Microsome; conditions: 3 h
[31] = Drug metabolism in mouse liver microsomes assessed as oxidation at 3 uM measured after 180 mins by UPLC-UV/Q-TOF MS analysis; format: ADME, Microsome; conditions: 3 h
[32] = Drug metabolism in human liver microsomes assessed as amino demethylation at 3 uM measured after 180 mins by UPLC-UV/Q-TOF MS analysis; format: ADME, Microsome; conditions: 3 h
[33] = Drug metabolism in monkey liver microsomes assessed as amino demethylation at 3 uM measured after 180 mins by UPLC-UV/Q-TOF MS analysis; format: ADME, Macaca mulatta, Microsome; conditions: rhesus monkey, 3 h
[34] = Drug metabolism in dog liver microsomes assessed as amino demethylation at 3 uM measured after 180 mins by UPLC-UV/Q-TOF MS analysis; format: ADME, Canis lupus familiaris, Microsome; conditions: 3 h
[35] = Drug metabolism in rat liver microsomes assessed as amino demethylation at 3 uM measured after 180 mins by UPLC-UV/Q-TOF MS analysis; format: ADME, Microsome; conditions: 3 h
Summary of the method: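 Human, mouse, rat, dog or monkey liver fractions (1.0×10^6 cells/mL) in William's medium E (pH 7.4) with 3.0 μM substrate, 37 °C for 180 min. Stopped with equal volume ice-cold acetonitrile. Duplicates pooled per species, spun, dried under nitrogen, reconstituted in acetonitrile/water 10:90. Metabolites profiled by UPLC-UV/Q-TOF MS.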

[36] = Drug metabolism in mouse liver microsomes assessed as amino demethylation at 3 uM measured after 180 mins by UPLC-UV/Q-TOF MS analysis; format: ADME, Microsome; conditions: 3 h

In the case of `CC(=O)c1ccccc1O`, the solubility kinetic [1] is reported as 50 µM (≈ 6.81 µg/mL).
With `CC(=O)c1cc(Br)ccc1O` the solubility kinetic [1] was 50 µM (≈ 10.8 µg/mL).
`C=CC(=O)Nc1ccc(-n2nc3c(=O)[nH]nc(N)c3c2-c2oc3ccc(Cl)cc3c2C)cc1` gave a solubility kinetic [1] of 20 µM (≈ 9.22 µg/mL) and a half-life at 0.1 µM [2] of 0.483 h.
`Cc1c(-c2c3c(N)n[nH]c(=O)c3nn2-c2ccc(NC(=O)/C=C/CN(C)C)cc2)oc2ccc(Br)cc12` gave a solubility kinetic [1] of 50 µM (≈ 28.1 µg/mL).
`C=CC(=O)Nc1ccc(-n2nc3c(=O)[nH]nc(N)c3c2-c2oc3ccc(C)cc3c2C)cc1` gave a solubility kinetic [1] of 20 µM (≈ 8.81 µg/mL), a half-life at 0.1 µM [2] of 0.517 h and a Tmax [3] of 4.98 min. It also gave a Cmax [4] of 1880 ng/mL, an AUC(0-t) [5] of 1090 ng·h/mL and an AUC(0-inf) [6] of 1270 ng·h/mL. For the same compound, the MRT ([7]; Sprague-Dawley, read-out: MRT) was 5.04 h, the half-life [8] was 6.25 h and the clearance ([9]; Sprague-Dawley) was 143 mL/min/kg. For the same compound, the Tmax [10] was 0.861 h, the Cmax [11] was 12.9 ng/mL and the AUC(0-t) [12] was 6.4 ng·h/mL. It also gave an AUC(0-inf) [13] of 6.4 ng·h/mL, an MRT [14] of 2.17 h and a half-life [15] of 1.77 h. For the same compound, the bioavailability [16] was 0.29%.
For `Cc1ccc2oc(-c3c4c(N)n[nH]c(=O)c4nn3-c3ccc(NC(=O)/C=C/CN(C)C)cc3)c(C)c2c1`, the solubility kinetic [1] was 50 µM (≈ 24.9 µg/mL), the half-life at 0.1 µM [2] was 1.05 h and the Stability [17] was “Stable”.
`Cc1ccc2oc(-c3c4c(N)n[nH]c(=O)c4nn3-c3ccc(NC(=O)/C=C/CN4CCOCC4)cc3)c(C)c2c1` gave a solubility kinetic [1] of 50 µM (≈ 27 µg/mL).
Compound `Cc1c(-c2c3c(N)n[nH]c(=O)c3nn2-c2ccc(NC(=O)/C=C/CN(C)C)cc2)oc2ccc(Cl)cc12` has a solubility kinetic [1] of 200 µM (≈ 104 µg/mL), a t1/2 ([2]; microsomes, 0.1 µM) of 1.72 h and a remaining at 5 h, 5 µM [18] of 20%. The AUC(0-t) [5] was 4310 ng·h/mL, the AUC(0-inf) [6] was 4410 ng·h/mL and the MRT [7] was 1.64 h. The half-life [8] was 8.55 h, the CL [9] was 37.8 mL/min/kg and the Vdss [19] was 28 L/kg. It also gave a Tmax [10] of 0.5 h, a Cmax [11] of 7.3 ng/mL and an AUC(0-t) [12] of 32.6 ng·h/mL. The AUC(0-inf) [13] was 51.5 ng·h/mL, the MRT [14] was 7.33 h and the half-life [15] was 21.6 h. The bioavailability [16] was 0%, the Tmax [20] was 0.5 h and the Cmax [21] was 5040 ng/mL. The AUC(0-t) [22] was 16800 ng·h/mL, the AUC(0-inf) [23] was 17000 ng·h/mL and the MRT [24] was 3.3 h. The half-life [25] was 4.63 h, the Drug metabolism [26] was 20% and the Drug metabolism [27] was “Metabolite_Detected”. For the same compound, the Drug metabolism [28] was “Metabolite_Detected”, the Drug metabolism [29] was “Metabolite_Detected” and the Drug metabolism [30] was “Metabolite_Detected”. For the same compound, the Drug metabolism [31] was “Metabolite_Detected”, the Drug metabolism [32] was “Metabolite_Detected” and the Drug metabolism [33] was “Metabolite_Detected”. The Drug metabolism [34] was “Metabolite_Detected”, the Drug metabolism [35] was “Metabolite_Detected” and the Drug metabolism [36] was “Metabolite_Detected”.
